Series [1] is filed under the species Cavia porcellus. The series is described as follows: The agonist potency in the guinea pig ileal longitudinal muscle preparation (GPI) was determined relative to morphine as control. It is filed as functional, Muscle tissue.
For series [2], the species on record is Cavia porcellus. Description: Compound was tested for persistent effect, percent inhibition of twitch that is not reversed by >=20 washings following 30 -min incubation at 20 nM. It is filed as functional.
For series [3], the species on record is Mus musculus. The series is described as follows: The agonist potency was assessed by measuring the inhibition of contraction at a single concentration (200 nM). The class given is functional.
For series [4], the species on record is Mus musculus. Description: Compound was tested for persistent effect, percent inhibition contraction that is not reversed significantly by >=20 washings following a 30 min incubation at 200 nM. The class given is functional.
Series [5] addresses Mu-type opioid receptor (Mus musculus) (UniProt P42866). Description: Irreversible antagonist activity at mouse vas deferens mu receptor against DADLE after 30 min at 200 nM. The class given is functional, tissue-based.
Series [6] concerns the target Mu-type opioid receptor (Homo sapiens) (UniProt P35372). The series is described as follows: Irreversible antagonist activity at mu receptor by determining by ileal response to morphine after 30 min incubation at 20 nM. It is filed as functional.
For series [7] the target is unchanged. The series is described as follows: Compound was tested for irreversible antagonist activity at mu receptor by determining by MVD response to DADLE after 30 min incubation at 20 nM. The class given is functional.
The target is the same in series [8]. The series is described as follows: Compound was tested for irreversible antagonist activity at mu receptor by determining by MVD response to morphine after 30 min incubation at 200 nM. The class given is functional.
The target in series [9] is Kappa-type opioid receptor (Homo sapiens) (UniProt P41145). The series is described as follows: Irreversible antagonist activity at kappa receptor as ileal response to ethylketazocine after 30 min incubation at 20 nM. It is filed as functional.
Sequence of Kappa-type opioid receptor (Homo sapiens) (P41145 whole entry): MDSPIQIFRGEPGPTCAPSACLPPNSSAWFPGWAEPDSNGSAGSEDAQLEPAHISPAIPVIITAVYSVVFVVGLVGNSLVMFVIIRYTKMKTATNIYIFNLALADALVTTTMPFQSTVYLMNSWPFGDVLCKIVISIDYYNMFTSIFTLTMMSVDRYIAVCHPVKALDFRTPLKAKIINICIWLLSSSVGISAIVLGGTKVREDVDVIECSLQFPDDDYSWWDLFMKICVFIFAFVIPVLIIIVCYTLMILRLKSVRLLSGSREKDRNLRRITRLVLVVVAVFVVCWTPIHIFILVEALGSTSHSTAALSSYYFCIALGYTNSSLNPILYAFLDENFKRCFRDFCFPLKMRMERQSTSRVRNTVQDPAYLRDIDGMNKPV
Series [10] is filed under the species Mus musculus. Description: The agonist potency was assessed by measuring the inhibition of contraction at a single concentration (200 nM). The class given is functional.
The target in series [11] is Kappa-type opioid receptor (Homo sapiens) (UniProt P41145). The series is described as follows: Compound was tested for irreversible antagonist activity at kappa receptor by determining by ileal response to ethylketazocine after 30 min incubation at 200 nM. It is filed as functional.
For series [12], the target named is Mu-type opioid receptor (Homo sapiens) (UniProt P35372). Description: Compound was tested for irreversible antagonist activity at mu receptor by determining by ileal response to morphine after 30 min incubation at 200 nM. It is filed as functional.
Sequence of Mu-type opioid receptor (Homo sapiens) (P35372 whole entry): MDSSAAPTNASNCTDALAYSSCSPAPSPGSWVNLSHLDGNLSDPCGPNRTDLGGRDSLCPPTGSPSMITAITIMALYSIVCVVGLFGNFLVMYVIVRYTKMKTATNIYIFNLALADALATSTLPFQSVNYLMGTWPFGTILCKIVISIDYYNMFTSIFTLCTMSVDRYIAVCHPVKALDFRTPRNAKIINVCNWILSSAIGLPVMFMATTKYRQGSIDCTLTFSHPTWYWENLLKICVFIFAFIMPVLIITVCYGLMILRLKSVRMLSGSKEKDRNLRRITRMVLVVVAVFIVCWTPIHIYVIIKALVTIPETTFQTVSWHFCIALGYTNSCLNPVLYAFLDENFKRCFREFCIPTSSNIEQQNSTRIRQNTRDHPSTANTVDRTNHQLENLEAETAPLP
Series [13] can be described thus: The relative rate (to beta FNA) in the reaction of Michael acceptors with cysteine at pH 7.4 at 25 degree Celsius in the presence of 13 fold excess cysteine was reported for half-life. It is filed as ADME. An outline of the steps:
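Reaction with a 13-fold excess of cysteine at pH 7.4, 25 °C under rapid stirring; aliquots quenched by acidification to pH 1 at timed intervals. Remaining compound quantified by reversed-phase HPLC (UV 254 nm, internal standard), four intervals in duplicate. Half-life taken from the slope of log amount remaining vs time; rate expressed relative to β-FNA.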

The target in series [14] is Mu-type opioid receptor (Homo sapiens) (UniProt P35372). Description: Compound was tested for irreversible antagonist activity at mu receptor by determining by MVD response to DADLE after 30 min incubation at 100 nM. It is filed as functional.
The target is the same in series [15]. Description: Compound was tested for irreversible antagonist activity at mu receptor by determining by ileal response to morphine after 30 min incubation at 1000 nM. The class given is functional.
Series [16] has the same target. The series is described as follows: Compound was tested for irreversible antagonist activity at mu receptor by determining by MVD response to morphine after 30 min incubation at 100 nM. The class given is functional.
Series [17] addresses Kappa-type opioid receptor (Homo sapiens) (UniProt P41145). The series is described as follows: Compound was tested for irreversible antagonist activity at kappa receptor by determining by ileal response to ethylketazocine after 30 min incubation at 1000 nM. It is filed as functional.
Series [18] is filed under the species Cavia porcellus. Description: Compound was tested for persistent effect, percent inhibition of twitch that is not reversed by >=20 washings following 30 -min incubation at 200 nM. The class given is functional.
Series [19] concerns the target Mu-type opioid receptor (Homo sapiens) (UniProt P35372). Description: Compound was tested for irreversible antagonist activity at mu receptor by determining by MVD response to Morphine after 30 min incubation at 200 nM. The class given is functional.
For series [20] the target is unchanged. The series is described as follows: Compound was tested for irreversible antagonist activity at mu receptor by determining by MVD response to ethylketazocine after 30 min incubation at 200 nM. The class given is functional.
For series [21], the target named is Kappa-type opioid receptor (Homo sapiens) (UniProt P41145). The series is described as follows: Compound was tested for irreversible antagonist activity at kappa receptor by determining by ileal response to ethylketazocine after 30 min incubation at 20 nM. It is filed as functional.
For series [22], the target named is Mu-type opioid receptor (Homo sapiens) (UniProt P35372). Description: Compound was tested for irreversible antagonist activity at mu receptor by determining by ileal response to morphine after 30 min incubation at 20 nM. The class given is functional.
Series [23] is filed under the species Cavia porcellus. Description: Compound was tested for persistent effect, percent inhibition of twitch that is not reversed by >=20 washings following 30 -min incubation at 200 nM; none. The class given is functional.
Series [24] is filed under the species Cavia porcellus. The series is described as follows: Compound was tested for persistent effect, percent inhibition of twitch that is not reversed by >=20 washings following 30 -min incubation at 20 nM; none. It is filed as functional.

SMILES strings stand for the structures. Activity calls are given as the source filed them. No cut-off for these calls is given here.

Sequence of Mu-type opioid receptor (Mus musculus) (P42866 whole entry): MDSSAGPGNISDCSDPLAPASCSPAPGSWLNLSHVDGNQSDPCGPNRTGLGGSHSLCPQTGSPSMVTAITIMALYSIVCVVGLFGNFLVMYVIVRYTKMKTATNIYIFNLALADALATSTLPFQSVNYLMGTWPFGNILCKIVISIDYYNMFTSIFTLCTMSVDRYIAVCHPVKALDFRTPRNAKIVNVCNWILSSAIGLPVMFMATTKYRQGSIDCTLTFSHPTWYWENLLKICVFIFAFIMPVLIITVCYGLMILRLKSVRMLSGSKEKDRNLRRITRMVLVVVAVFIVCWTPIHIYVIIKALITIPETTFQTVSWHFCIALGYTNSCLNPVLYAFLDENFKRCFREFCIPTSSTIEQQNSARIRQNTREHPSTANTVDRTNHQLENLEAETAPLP

Take `O=C(N[C@@H]1CC[C@@]2(O)[C@H]3Cc4ccc(O)c5c4[C@@]2(CCN3CC2CC2)[C@H]1O5)c1ccccc1`: in series [1], the Potency came to 201. Also, the Inhibition in series [2] is on record as 39%; in series [4] it was 50%. In series [3], this molecule returned an Agonist potency of 29 nM. Moreover, the Ratio came out at 1 in series [5]; 1.4 in series [6]; 2.3 in [7]; 1.9 in [8]; 0.91 in series [9].
Consider `O=C(CBr)N[C@@H]1CCC2(O)C3Cc4ccc(O)c5c4C2(CCN3CC2CC2)C1O5` (stereo partly specified), for which the Potency in series [1] was found to be 58. The Agonist potency in [10] was determined as 31. The same molecule came in with an Inhibition in series [4] of 20%. The Ratio stood at 0.78 in [11]; 1.5 in [5]; 1.7 in [12]; 3.3 in series [6]; 1.4 in [8]; 0.73 in series [9].
`O=C1C=CC(=O)N1[C@@H]1CCC2(O)C3Cc4ccc(O)c5c4C2(CCN3CC2CC2)C1O5` (stereo partly specified): the Relative rate in [13] is 450. The same molecule showed a Potency in series [1] of 2. The molecule also had an Agonist potency in series [10] of 52. The Inhibition in series [4] was 35%. Further, the Ratio in series [11] came to 1.4; in series [5], 0.81; in series [12], 1.3; in [6], 1.3; in series [8], 1.1; in series [9] it was 0.94.
Take `COC(=O)/C=C/C(=O)N[C@@H]1CC[C@@]2(O)[C@H]3Cc4ccc(O)c5c4[C@@]2(CCN3CC2CC2)[C@H]1O5`: the Relative rate in [13] came to 1. In addition, the Potency in series [1] was determined as 5. The Ratio in [14] is 1.8; in series [5], 1.1; in [15] it was 18.8; in series [6], 6; in [16] it was 3.9; in [8] it was 10.6. In addition, the figures for the Ratio in series [17] and in series [9] were 1.3 and 1, respectively.
With `O=C(CN1C(=O)C=CC1=O)N[C@@H]1CCC2(O)C3Cc4ccc(O)c5c4C2(CCN3CC2CC2)C1O5` (stereo partly specified), the Relative rate in series [13] stood at 450. This molecule showed a Potency in series [1] of 0.6. The Inhibition is 59% in [18] and 21% in [2]. For the same molecule, the Agonist potency in [10] amounted to 240 nM. Besides, the Ratio is 0.92 in series [11]; 1.8 in series [5]; 3.3 in series [12]; 1.5 in series [6]; 30 in [19]; 0.71 in [20]. The Ratio in [9] amounted to 0.71.
`COC(=O)CCC(=O)N[C@@H]1CCC2(O)C3Cc4ccc(O)c5c4C2(CCN3CC2CC2)C1O5` (stereo partly specified) registered a Potency in series [1] of 5.3. Further, in [18], the Inhibition amounted to 10%. The Ratio in series [21] stood at 1; in series [22] it was 0.92.
`O=C(CSSc1ccccc1[N+](=O)[O-])N[C@@H]1CCC2(O)C3Cc4ccc(O)c5c4C2(CCN3CC2CC2)C1O5` (stereo partly specified) returned a Potency in series [1] of 1.1. The inhibition entry in [23] was “inactive”. The molecule also showed an Agonist potency in [10] of 70. The Ratio in series [11] is 1.3; in series [5] it was 0.98; in [12] it was 2.5; in series [6] it was 1.3; in series [8], 1.8; in series [9], 0.5.
For `CC(=O)/C=C/C(=O)N[C@@H]1CCC2(O)C3Cc4ccc(O)c5c4C2(CCN3CC2CC2)C1O5` (stereo partly specified), the Relative rate in [13] stood at 225. Further, in series [1], the Potency amounted to 4.5. The Agonist potency in series [10] is 31. In addition, the Ratio in series [5] came out at 5; in series [6], 12.5; in series [8], 30; in series [9], 0.9. Moreover, in series [24], the inhibition result was “inactive”.

The values are drawn from ChEMBL document CHEMBL1122615, “Design and synthesis of naltrexone-derived affinity labels with nonequilibrium opioid agonist and antagonist activities. Evidence for the existence of different mu receptor subtypes in different tissues” (J Med Chem, 1984).
